Vif imaging: HIV Vif self-association inhibitors, primary screen, imaging, HEK293T, single point | HEK293T cells, Vif self-association by quenched fluorescence, 24 h | inhibition, % at 7.49 µM | 0.35% of 340,000 active | AID 602346, 2012; in the data active = inhibition above about 50%, passing the limit was not always enough; inconclusive = no clear call, values can overlap the other calls; inactive = below about 31%
FGF22 binding: binders of human FGF22 protein, primary screen, FGF22 synaptogenesis inhibitor project, biophysical, thermal shift, single point; 1.5% of 340,000 active; AID 651658, 2012; activity (Tm shift, normalised), % at 9.99 µM; recombinant FGF22 thermal shift, SYPRO orange fluorescence; percent of sucrose octasulfate shift, DMSO zero;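 active = mean Tm shift, scaled 0 neutral to 100 positive control, at about 1.3% or above, every replicate too, limit read from the data; inconclusive = no clear call, values can overlap the other calls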
Target sequence (Q9HCT0 whole entry, looked up): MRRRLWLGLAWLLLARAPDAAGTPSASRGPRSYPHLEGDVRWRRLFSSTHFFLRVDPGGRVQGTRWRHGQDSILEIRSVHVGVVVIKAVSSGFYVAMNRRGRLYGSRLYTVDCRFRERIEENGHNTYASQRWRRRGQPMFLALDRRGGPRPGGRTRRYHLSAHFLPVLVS
PglD inh: C. jejuni PglD acetyltransferase inhibitors, primary screen, biochemical, DTNB colorimetric, single point | purified PglD enzyme, DTNB colorimetric CoA detection | inhibition, % at 12.5 µM | 0.098% of 360,000 active; in the data active = inhibition above about 16%, passing the limit was not always enough; inconclusive = no clear call, values can overlap the other calls
Ecoli rRNA inh: reduced GFP signal of wild-type E. coli, primary screen, bacterial rRNA inhibitor project, GFP/RFP fluorescence, OD600, single point; E. coli WT GFP vs humanized-ribosome RFP mutants, 24 h; stronger effect = lower value; DMSO median 0, no signal -100; 1.6% of 350,000 active; GFP signal change (wild-type ribosome), % (no concentration beside the values);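 active = significant combined selectivity score with lowered wild-type GFP, culture density cut under 30%, mutant RFP and density less affected; inactive = any of these conditions unmet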
Cneo AK release: Cryptococcus neoformans cell lysis inducers, primary screen, AK release luminescence, single concentration; lysis activity, % at 15 µM; 0.2% of 360,000 active; AID 651654, 2012; C. neoformans lysis, adenylate kinase release luminescence, 4 h; normalised: neutral wells 0, clomiphene wells 100;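 active = mean lysis activity across replicates of at least 80%, whatever share of replicates individually reach that level; inactive = mean lysis activity below 80%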
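Material: C. neoformans cells; Schedule: 4 h static compound exposure, 37 °C, read 1 h post-reagent; Measured by: adenylate kinase release luminescence; Read-out: signal increase indicating cell lysis; Controls: Clomiphene as positive lysis control.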
PGC1a acetyl inh: inhibitors of PGC1a acetylation signal, primary screen, cell-based, U2OS, AlphaScreen, inhibitor mode | AlphaScreen anti-acetyl-lysine; with virally co-expressed GCN5 acetyltransferase | inhibition, % at 15.6 µM | 0.17% of 350,000 active | AID 651687, 2012;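 active = every replicate shows inhibition of at least 40%; inconclusive = mean inhibition at least 40% but some replicate below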;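 note: 0% = neutral control wells and 100% = positive control wells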
Active calls of the source: *; ? = inconclusive; . = no result shown. Hits are enriched below; roughly 2.9% of the tested compounds scored in any of these assays.

SMILES | Vif imaging | FGF22 binding | PglD inh | Ecoli rRNA inh | Cneo AK release | PGC1a acetyl inh
C[C@H](Cc1ccccc1)Nc1ncnc2c1ncn2[C@@H]1O[C@H](CO)[C@@H](O)[C@H]1O | 65* | 0 | 4 | 9 | -1 | -1
O=C(COC(=O)CCC(=O)c1ccc(F)cc1)NCc1ccccc1Cl | 22 | 0 | 6 | -30* | 0 | -4
CCOC(=O)N1CCC(=NNC(=O)c2cc3ccccc3cc2O)CC1 | 2 | . | -4 | . | 0 | .
CCCNC(=O)N1C[C@H](C)[C@@H](OC)CN(C)C(=O)c2cc(NC(=O)C3CCC3)ccc2OC[C@H]1C | . | . | . | 2 | . | 4
CC(=O)N(C)C[C@H]1Oc2cc(C#CC3CCCC3)ccc2S(=O)(=O)N([C@H](C)CO)C[C@H]1C | . | 0 | 1 | 4 | 1 | -9
CCOC(=O)C(CC)(CC)C(=O)/C=C/c1ccc(Br)cc1 | 8 | . | 5 | . | 0 | 57*
O=C1N=c2ccccc2=C1c1sc(=S)n(NC(=O)c2cccc(O)c2)c1O | -2 | 17* | . | 3 | . | .
O=C(Cc1c[nH]c2ccccc12)N1CCN(S(=O)(=O)c2ccc(F)cc2)CC1 | -5 | 0 | 1 | -4 | 5 | 7
C/C(=N\NC(=O)c1ccc(O)cc1)c1cccc(NC(=O)c2ccc(Cl)cc2)c1 | 0 | 0 | 9 | -35* | -17 | -23
CNC[C@@H]1OCCCC[C@H](C)Oc2ccc(NC(=O)Nc3ccc(F)cc3)cc2C(=O)N([C@@H](C)CO)C[C@H]1C | . | -1 | 1 | 8 | 101* | -5
Cc1nc2ccccc2c(=O)n1/N=C/c1ccccc1 | 22 | . | -3 | . | 0 | 2
C=CCNCC(=O)N1N=C(c2ccc3ccccc3c2)CC1c1ccc(OC)cc1 (stereo not drawn) | -1 | 43* | . | 45 | . | -31
C/C(=N\NC(=O)c1ccc(F)cc1)c1ccc(N2CCOCC2)cc1 | 3 | 1 | . | 19 | . | .
CCOC(=O)c1cc(C)n(-c2ccc(Cl)cc2)c1C | -6 | 0 | . | -23* | . | .
C(=N\Nc1ccc2nncn2n1)/c1ccccn1 | 6 | 0 | 6 | -34* | 1 | 14
Cc1noc(C)c1NC(=O)N(C)C[C@H]1Oc2ccc(NC(=O)C3CC3)cc2CC(=O)N([C@@H](C)CO)C[C@H]1C | . | 0 | -1 | 4 | 117* | 30
C[C@@H]1CN([C@H](C)CO)C(=O)c2cc(-c3ccncc3)cnc2O[C@H]1CN(C)C(=O)c1ccncc1 | . | 0 | -2 | 5 | -3 | -4
COc1cc(/C=N/Nc2snc(SC)c2C#N)cc(OC)c1OC | 11 | . | 12 | . | 0 | -3
CCCN1[C@@H]2c3ccc(-c4ccccc4)c(=O)n3C[C@@H]2[C@@H](CO)[C@@H]1C(=O)NCCc1cn(C)cn1 | . | 0 | -3 | 0 | -2 | 4
C[C@H]1CN([C@@H](C)CO)C(=O)c2ccccc2-c2ccccc2CO[C@@H]1CN(C)C(=O)Nc1ccccc1 | . | 0 | 0 | 0 | 2 | 4
C[C@H]1CN([C@@H](C)CO)C(=O)c2cccc(NS(=O)(=O)c3cccs3)c2O[C@H]1CN(C)Cc1ccc(Cl)c(Cl)c1 | . | 0 | -3 | -6 | 2 | -7
COc1cc(C(=O)NCCc2cc3c(OC)ccc(OC)c3[nH]c2=O)cc(OC)c1OC | 1 | 0 | . | -1 | . | 2
CCOC(=O)CSC1=C(C#N)C(c2sccc2C)C(C(C)=O)=C(C)N1 (stereo not drawn) | -1 | 0 | . | -40* | . | .
CN(C)c1ccc(/C=C2\SC(N3CCCCC3)=NC2=O)cc1 | 196* | 0 | -8 | 3 | 0 | -2
Cc1[nH]c2ccccc2c1/C=N/Nc1nncn1N | -8 | -1 | . | -30* | . | .
SMILES | Vif imaging | FGF22 binding | PglD inh | Ecoli rRNA inh | Cneo AK release | PGC1a acetyl inh
CC(C)(C)NC(=S)N/N=C/c1cc(Br)c(O)c(Br)c1 | 12 | 0 | . | -40* | . | .
Nc1nccc(SCc2ccc(Cl)cc2Cl)n1 | -3 | 0 | 2 | -2 | 4 | 2
Clc1ccccc1-c1nc2nc3ccccc3nc2n1-c1ccc2c(c1)OCO2 | -10 | 0 | -4 | -26* | 3 | -4
COc1cccc(C#Cc2ccc3c(c2)[C@H]2[C@H](CCN2C(=O)Cc2ccccc2)[C@H](CO)N3)c1 | . | . | . | -5 | . | -8
CN(C)CC(=O)Nc1ccc2c(c1)[C@H]1C[C@@H](CC(=O)N3CCOCC3)O[C@H](CO)[C@H]1O2 | . | 0 | 15 | 3 | 0 | 3
C[C@H](CO)N1C[C@H](C)[C@H](CN(C)CC2CCCCC2)Oc2c(NS(C)(=O)=O)cccc2C1=O | . | 0 | -3 | 7 | 91* | 1
CN(C)CC(=O)Nc1ccc2c(c1)[C@@H]1C[C@@H](CC(=O)NCCc3ccccc3)O[C@@H](CO)[C@@H]1O2 | . | 0 | -3 | 1 | 3 | 8
Cc1nc(OCc2c(C)noc2C)c2ccccc2n1 | -2 | 43* | . | 12 | . | 1
COc1ccc(Nc2nc(C(=O)NCc3ccco3)cs2)cc1 | -3 | 0 | 1 | -44* | -24 | 12
COCCNC(=O)NC(=O)CN1CCN(C(c2ccccc2)c2ccccc2)CC1 | 33 | 43* | . | 11 | . | .
COc1ccc(-c2cc(-c3ccccc3)no2)cc1 | -7 | 0 | 3 | 15 | 0 | -4
COc1cccc(CN2CCC(CO)(CC3CCCCO3)CC2)c1 (stereo not drawn) | -2 | 0 | . | 8 | . | 100*
Cc1cccc(C(=O)NCC(=O)N2CCN(c3ccc(Cl)cc3)CC2)c1 | -12 | 0 | 3 | 3 | 2 | .
N#CC1=C2SCC(O)(c3ccccc3)N2C(=O)CC1c1ccccc1F (stereo not drawn) | . | . | -1 | . | -2 | -4
CC(=O)c1cccc(Nc2c3c(nc4ccccc24)CCC3)c1 | -10 | 0 | 6 | -19 | -2 | 0
NC(=NCc1ccco1)NC(=O)c1ccc(Cl)cc1 | 19 | 0 | . | -25* | . | -7
CO[C@H]1CN(C)C(=O)c2ccc(NC(=O)Nc3cccc(F)c3)cc2OC[C@H](C)N(C(=O)Nc2c(C)noc2C)C[C@@H]1C | . | 0 | -1 | 3 | -2 | 3
Cc1ccc(-n2nc3c(N4CCC(C(=O)NCCc5cccs5)CC4)nnc(C)c3c2C)cc1 | 51* | 0 | -2 | 7 | 4 | .
CCCc1c(O)nc(SC2CC(=O)N(c3ccc(OC)cc3)C2=O)[nH]c1=O (stereo not drawn) | -2 | 0 | . | 10 | . | 13

Bioassay records as filed in PubChem BioAssay.
